From ChEMBL document CHEMBL3232757, “Structure-activity relationships for withanolides as inducers of the cellular heat-shock response” (J Med Chem, 2014)
Peptide text beside a SMILES is read from it. * marks the point of attachment. Cbz = O=C(OCc1ccccc1)*

What was measured:
[1] = target: Heat shock 70 kDa protein 6 (Homo sapiens) (UniProt P17066); assay: Induction of […] (unknown origin)-mediated heat shock response expressed in human 293T cells coexpressing GFP assessed as heat shock index after overnight incubation by luciferase reporter gene assay relative to control; assay type: cell-based
Heat shock 70 kDa protein 6 (Homo sapiens), sequence (P17066 whole entry, the tested form may be a part): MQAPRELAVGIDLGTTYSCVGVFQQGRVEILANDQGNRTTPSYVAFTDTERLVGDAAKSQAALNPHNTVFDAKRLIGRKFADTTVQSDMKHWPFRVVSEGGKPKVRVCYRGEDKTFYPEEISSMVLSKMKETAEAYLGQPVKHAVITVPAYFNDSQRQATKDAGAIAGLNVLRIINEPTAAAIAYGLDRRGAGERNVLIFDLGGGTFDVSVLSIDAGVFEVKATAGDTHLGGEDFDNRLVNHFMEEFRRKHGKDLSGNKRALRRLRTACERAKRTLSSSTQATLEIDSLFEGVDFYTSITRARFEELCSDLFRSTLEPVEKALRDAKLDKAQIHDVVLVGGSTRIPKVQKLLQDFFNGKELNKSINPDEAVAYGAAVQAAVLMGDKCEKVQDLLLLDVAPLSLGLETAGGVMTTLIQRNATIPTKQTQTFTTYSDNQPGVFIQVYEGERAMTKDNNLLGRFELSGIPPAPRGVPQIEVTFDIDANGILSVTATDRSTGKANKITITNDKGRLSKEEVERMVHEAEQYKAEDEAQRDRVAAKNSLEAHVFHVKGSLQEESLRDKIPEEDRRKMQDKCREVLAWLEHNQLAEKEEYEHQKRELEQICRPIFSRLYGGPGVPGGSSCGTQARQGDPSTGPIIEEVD
How it was run: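 293T cells transduced with a lentiviral EGFP–firefly luciferase fusion under HSP70B′ promoter elements, enriched by heat shock (42 °C, 1 h) plus FACS, then reverse-sorted to remove constitutive expressers. Cells in DMEM/10% FBS were seeded at 20 000/well and given serial dilutions next day, quadruplicate wells, overnight. Read by Steady-Glo luminescence. Index = [Log2(treated/control)]/concentration (μM) at maximal response.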

[2] = Cytotoxicity against human NCI-H929 cells after 3 days by Alamar blue assay; assay type: functional, cell-based; conditions: NCI-H929, 72 h
[3] = Cytotoxicity against human CHP100 cells assessed as inhibition of cell survival after 24 hrs by MTT assay; assay type: functional, cell-based; conditions: CHP100, 24 h
[4] = Cytotoxicity against human CHP100 cells assessed as inhibition of cell survival at 4 uM after 24 hrs by MTT assay relative to control; assay type: functional; conditions: CHP100, 24 h

Compound	fold change (FC) [1]	Activity [1]	IC50 [2] [nM]	IC50 [3] [nM]	inhibition at 4 µM [4] [%]
CC1=C(CO)C(=O)O[C@@H]([C@@H](C)[C@H]2CC[C@H]3[C@@H]4CC=C5C[C@@H](O)C[C@H](O)[C@]5(C)[C@H]4CC[C@]23C)C1	0		4960		
CC1=C(CO)C(=O)O[C@@H]([C@@H](C)[C@H]2CC[C@H]3[C@@H]4C[C@H]5O[C@]56C(=O)C=CC(=O)[C@]6(C)[C@H]4CC[C@]23C)C1	0.79		1160		
CC1=C(C)C(=O)O[C@@H]([C@](C)(O)[C@H]2CC[C@H]3[C@@H]4[C@@H]5O[C@@H]5[C@@]5(O)CC=CC(=O)[C@]5(C)[C@H]4CC[C@]23C)C1 [WITHANOLIDE A]	0		> 10000		
CC1=C(CO)C(=O)O[C@@H]([C@@H](C)[C@H]2CC[C@H]3[C@@H]4CC=C5[C@@H](O)C=CC(=O)[C@]5(C)[C@H]4CC[C@]23C)C1	0		5090		
CC(=O)OCC1=C(C)C[C@H]([C@@H](C)[C@H]2CC[C@H]3[C@@H]4CC=C5C(OC(C)=O)C=CC(=O)[C@]5(C)[C@H]4CC[C@]23C)OC1=O (single isomer, unassigned)	0.9		1630	530	> 80
CC1=C(CO)C(=O)O[C@@H]([C@@H](C)[C@H]2CC[C@H]3[C@@H]4C[C@H]5O[C@]56[C@@H](O)[C@@H](O)CC(=O)[C@]6(C)[C@H]4CC[C@]23C)C1 [VISCOSALACTONE B]	0		> 10000		
CC1=C(CO)C(=O)O[C@@H]([C@@H](C)[C@H]2CC[C@H]3[C@@H]4C[C@H]5O[C@]56[C@@H](O)[C@@H](OS(=O)(=O)O)CC(=O)[C@]6(C)[C@H]4CC[C@]23C)C1	0		5250		
CC(C)C[C@@H](C=O)NC(=O)[C@H](CC(C)C)NC(=O)[C@H](CC(C)C)NC(=O)OCc1ccccc1 [MG-132] (Cbz-Leu-Leu-Leu-aldehyde)	0.71		170		
CC1=C(CO)C(=O)OC([C@@H](C)C2CCC3C4C(CC[C@@]32C)[C@@]2(C)C(=O)C=CC[C@]2(O)[C@H]2O[C@@H]42)C1 (stereo not given in full)	0		> 10000		
CC1=C(CO)C(=O)O[C@@H]([C@@H](C)[C@H]2CC[C@H]3[C@@H]4C[C@H](O)[C@]5(O)[C@@H](O)C=CC(=O)[C@]5(C)[C@H]4CC[C@]23C)C1	0		> 10000		
CC1=C(CO)C(=O)O[C@@H]([C@@H](C)[C@H]2CC[C@H]3[C@@H]4C[C@H]5O[C@]56[C@@H](O)CCC(=O)[C@]6(C)[C@H]4CC[C@]23C)C1	0		> 10000		

The next lines start with results.

fold change (FC) [1]	Activity [1]	Compound	IC50 [2] [nM]	IC50 [3] [nM]	inhibition at 4 µM [4] [%]
0		CC1=C(COS(=O)(=O)O)C(=O)O[C@@H]([C@@H](C)[C@H]2CC[C@H]3[C@@H]4C[C@H]5O[C@]56[C@@H](OS(=O)(=O)O)C=CC(=O)[C@]6(C)[C@H]4CC[C@]23C)C1	> 10000		
0		CC(=O)OCC1=C(C)C[C@H]([C@@H](C)[C@H]2CC[C@H]3[C@@H]4C[C@@H](OC(C)=O)[C@@]5(O)CC=CC(=O)[C@]5(C)[C@H]4CC[C@]23C)OC1=O	> 10000		
0		CC1=C(CO)C(=O)O[C@@H]([C@@H](C)[C@H]2CC[C@H]3[C@@H]4C[C@H]5O[C@]56[C@@H](O)[C@@H](n5cnc7c(N)ncnc75)CC(=O)[C@]6(C)[C@H]4CC[C@]23C)C1	610		
3.31	Dose-dependent effect	CC(=O)OCC1=C(C)C[C@H]([C@@H](C)[C@H]2CC[C@H]3[C@@H]4C[C@H]5O[C@]56[C@@H](OC(C)=O)C=CC(=O)[C@]6(C)[C@H]4C[C@@H](OC(C)=O)[C@]23C)OC1=O	180	280	> 80
0.36		CC(=O)OCC1=C(C)C[C@H]([C@@H](C)[C@H]2CC[C@H]3[C@@H]4C[C@H]5O[C@]56[C@@H](O)[C@@H](OS(=O)(=O)O)CC(=O)[C@]6(C)[C@H]4CC[C@]23C)OC1=O	1120	730	> 80
0		CC1=C(CO)C(=O)O[C@@H]([C@@H](C)[C@H]2CC[C@H]3[C@@H]4C[C@H]5O[C@]56[C@@H](O)[C@@H](N=[N+]=[N-])CC(=O)[C@]6(C)[C@H]4CC[C@]23C)C1	1650	810	> 80
0.59		CC1=C(CO)C(=O)O[C@@H]([C@@H](C)[C@H]2CC[C@H]3[C@@H]4C[C@H]5O[C@]56[C@@H](O)[C@H](n5ccc(=O)[nH]c5=O)CC(=O)[C@]6(C)[C@H]4CC[C@]23C)C1	540	960	> 80
0		CC(=O)OCC1=C(C)C[C@H]([C@@H](C)[C@H]2CC[C@H]3[C@@H]4[C@@H]5O[C@@H]5[C@@]5(O)CC=CC(=O)[C@]5(C)[C@H]4CC[C@]23C)OC1=O	> 10000		
1.64		CC(=O)O[C@@H]1C=CC(=O)[C@]2(C)[C@H]3CC[C@]4(C)[C@@H]([C@H](C)[C@H]5CC(C)=C(CO)C(=O)O5)CC[C@H]4[C@@H]3C[C@H]3O[C@]132	250	830	> 80
0		CC1=C(CO)C(=O)O[C@@H]([C@@H](C)[C@H]2CC[C@H]3[C@@H]4C[C@H]5O[C@]56[C@@H](O)C=CC(=O)[C@]6(C)[C@H]4C[C@@H](O)[C@]23C)C1	4300		
0		CC1=C(CO)C(=O)O[C@@H]([C@@H](C)[C@H]2C[C@@H](O)[C@H]3[C@@H]4C[C@H]5O[C@]56[C@@H](O)C=CC(=O)[C@]6(C)[C@H]4CC[C@@]32C)C1	3830		
0.2		CC1=C(COS(=O)(=O)O)C(=O)O[C@@H]([C@@H](C)[C@H]2CC[C@H]3[C@@H]4C[C@H]5O[C@]56[C@@H](O)C=CC(=O)[C@]6(C)[C@H]4CC[C@]23C)C1	3320		
0		CCCCO[C@H]1CC(=O)[C@]2(C)[C@H]3CC[C@]4(C)[C@@H]([C@H](C)[C@H]5CC(C)=C(CO)C(=O)O5)CC[C@H]4[C@@H]3C[C@H]3O[C@]32[C@H]1O	8740		
0.74		CC(=O)OCC1=C(C)C[C@H]([C@@H](C)[C@H]2CC[C@H]3[C@@H]4C[C@H](OC(C)=O)[C@]5(O)[C@@H](OC(C)=O)C=CC(=O)[C@]5(C)[C@H]4CC[C@]23C)OC1=O	2290		
0		CC1=C(CO)C(=O)O[C@@H]([C@@H](C)[C@H]2CC[C@H]3[C@@H]4C[C@@H](O)[C@@]5(O)CC=CC(=O)[C@]5(C)[C@H]4CC[C@]23C)C1 [JABOROSALACTONE D]	> 10000		
